Test results reported in ChEMBL document CHEMBL4152279, “Synthesis, cytotoxic evaluation and target identification of thieno[2,3-d]pyrimidine derivatives with a dithiocarbamate side chain at C2 position” (Eur J Med Chem, 2018).
pIC50: −log10 of the molar value. Activity calls are given as the source filed them. The calls are words filed in the database; no cut-off is given here.

Tests used:
A549 [1] = experiment: Cell cycle arrest in human A549 cells assessed as accumulation at S phase at 1.5 times cytotoxic IC50 after 24 hrs by propidium iodide staining based flow cytometry (reference value: 32.37 +/- 1.23%); assay type: functional
A549 [2] = experiment: Cell cycle arrest in human A549 cells assessed as accumulation at G0/G1 phase at cytotoxic IC50 after 24 hrs by propidium iodide staining based flow cytometry (reference value: 46.39 +/- 1.75%); assay type: functional
A549 [3] = experiment: Cell cycle arrest in human A549 cells assessed as accumulation at G2/M phase at 0.5 times cytotoxic IC50 after 24 hrs by propidium iodide staining based flow cytometry (reference value: 20.95 +/- 0.8%); assay type: functional
A549 [4] = experiment: Activation of spindle assembly checkpoint in human A549 cells assessed as mitotic index by measuring cells positive for histone H3 phosphorylation at Ser10 residue at cytotoxic IC50 after 16 hrs by FITC staining based immunofluorescence assay (reference value: 3.23 +/- 0.15); assay type: functional
A549 [5] = experiment: Induction of DNA damage in human A549 cells assessed as gamma-H2AX foci formation after 12 hrs by DAPI staining based immunofluorescence assay; assay type: functional, cell-based
Method in brief: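 A549 cells treated 12 h, with camptothecin (2 μM, 2 h) and DMSO as comparators. Cells fixed and immunostained with mouse monoclonal anti-γ-H2AX, nuclei counterstained with DAPI, foci examined by immunofluorescence.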

MDA-MB-231 = experiment: Cytotoxicity against human MDA-MB-231 cells at 30 uM by MTS assay; assay type: functional, cell-based
A549 [6] = experiment: Cell cycle arrest in human A549 cells assessed as accumulation at G0/G1 phase at 1.5 times cytotoxic IC50 after 24 hrs by propidium iodide staining based flow cytometry (reference value: 46.39 +/- 1.75%); assay type: functional
HCT-116 [7] = experiment: Cytotoxicity against human HCT116 cells by MTS assay; assay type: functional, cell-based
Method in brief: (§1)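 MTS read-out (CellTiter 96 AQueous One) of proliferation in A549 or HCT-116 cells grown in DMEM with 10% FBS at 37 °C, 5% CO2. Taxol-resistant A549 cells were exposed for 72 h. Compounds were screened at 30 μM versus vehicle, with ≥50% inhibition counted active. Actives were then tested over a concentration range for IC50. Triplicate wells, three independent experiments, mean ± SD.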

A549 [8] = experiment: Induction of DNA damage in human A549 cells assessed as increase in CHK1 phosphorylation level after 12 hrs by immunoblot analysis; assay type: functional, cell-based
Method in brief: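 A549 cells treated 12 h, with camptothecin (2 μM, 2 h) and DMSO as comparators. Total lysates immunoblotted for γ-H2AX and pS345 CHK1.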

HT-29 = experiment: Cytotoxicity against human HT-29 cells at 30 uM by MTS assay; assay type: functional, cell-based
A549 [9] = experiment: Activation of spindle assembly checkpoint in human A549 cells assessed as mitotic index by measuring cells positive for histone H3 phosphorylation at Ser10 residue at cytotoxic IC50 after 8 hrs by FITC staining based immunofluorescence assay (reference value: 3.17 +/- 0.15); assay type: functional
A549 [10] = experiment: Cell cycle arrest in human A549 cells assessed as accumulation at G2/M phase after 24 hrs by propidium iodide staining based flow cytometry; assay type: functional
A549 [11] = experiment: Cell cycle arrest in human A549 cells assessed as accumulation at S phase at cytotoxic IC50 after 24 hrs by propidium iodide staining based flow cytometry (reference value: 32.37 +/- 1.23%); assay type: functional
A549 [12] = experiment: Activation of spindle assembly checkpoint in human A549 cells assessed as increase in histone H3 phosphorylation at Ser10 residue at cytotoxic IC50 after 12 to 24 hrs by immunoblot analysis; assay type: functional, cell-based
A549 [13] = experiment: Activation of spindle assembly checkpoint in human A549 cells assessed as cells positive for histone H3 phosphorylation at Ser10 residue by measuring mitotic cell population at cytotoxic IC50 after 4 hrs by propidium iodide staining based flow cytometry (reference value: 6.9%); assay type: functional
A549 [14] = experiment: Cell cycle arrest in human A549 cells assessed as accumulation at G2/M phase at 1.5 times cytotoxic IC50 after 24 hrs by propidium iodide staining based flow cytometry (reference value: 20.95 +/- 0.8%); assay type: functional
A549 [15] = experiment: Activation of spindle assembly checkpoint in human A549 cells assessed as cells positive for histone H3 phosphorylation at Ser10 residue by measuring mitotic cell population at cytotoxic IC50 after 2 hrs by propidium iodide staining based flow cytometry (reference value: 6.9%); assay type: functional
A549 [16] = experiment: Activation of spindle assembly checkpoint in human A549 cells assessed as cells positive for histone H3 phosphorylation at Ser10 residue by measuring mitotic cell population at cytotoxic IC50 after 16 hrs by propidium iodide staining based flow cytometry (reference value: 6.9%); assay type: functional
A549 [17] = experiment: Cytotoxicity against human A549 cells by MTS assay; assay type: functional, cell-based; method in brief: as §1
MCF7 = experiment: Cytotoxicity against human MCF7 cells at 30 uM by MTS assay; assay type: functional, cell-based
A549 [18] = experiment: Activation of spindle assembly checkpoint in human A549 cells assessed as mitotic index by measuring cells positive for histone H3 phosphorylation at Ser10 residue at cytotoxic IC50 after 2 hrs by FITC staining based immunofluorescence assay (reference value: 2.67 +/- 0.21); assay type: functional
HeLa = experiment: Cytotoxicity against human HeLa cells at 30 uM by MTS assay; assay type: functional, cell-based
A549 [19] = experiment: Activation of spindle assembly checkpoint in human A549 cells assessed as increase in BubR1 phosphorylation at cytotoxic IC50 after 6 to 24 hrs by immunoblot analysis; assay type: functional, cell-based
A549 [20] = experiment: Cell cycle arrest in human A549 cells assessed as accumulation at G0/G1 phase at 0.5 times cytotoxic IC50 after 24 hrs by propidium iodide staining based flow cytometry (reference value: 46.39 +/- 1.75%); assay type: functional
A549 [21] = experiment: Induction of DNA damage in human A549 cells assessed as increase in gamma-H2AX level after 12 hrs by immunoblot analysis; assay type: functional, cell-based
Method in brief: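 A549 cells treated for 12 h, with DMSO as diluent; camptothecin at 2 μM for 2 h served as positive control. Total cell lysates were immunoblotted for γ-H2AX (Ser139 phosphorylated H2AX) and pS345 CHK1. Immunofluorescence for γ-H2AX foci with DAPI counterstain was run in parallel.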

HCT-116 [22] = experiment: Cytotoxicity against human HCT116 cells at 30 uM by MTS assay relative to control; assay type: functional; method in brief: as §1
A549 [23] = experiment: Cytotoxicity against human A549 cells at 30 uM by MTS assay relative to control; assay type: functional; method in brief: as §1
A549 [24] = experiment: Antiproliferative activity against human A549 cells after 72 hrs by MTS assay; assay type: functional, cell-based; conditions: A549, 72 h; method in brief: as §1
A549 [25] = experiment: Cell cycle arrest in human A549 cells assessed as accumulation at S phase at 0.5 times cytotoxic IC50 after 24 hrs by propidium iodide staining based flow cytometry (reference value: 32.37 +/- 1.23%); assay type: functional
A549 [26] = experiment: Activation of spindle assembly checkpoint in human A549 cells assessed as mitotic index by measuring cells positive for histone H3 phosphorylation at Ser10 residue at cytotoxic IC50 after 4 hrs by FITC staining based immunofluorescence assay (reference value: 3.3 +/- 0.17); assay type: functional
A549 [27] = experiment: Cell cycle arrest in human A549 cells assessed as accumulation at G2/M phase at cytotoxic IC50 after 24 hrs by propidium iodide staining based flow cytometry (reference value: 20.95 +/- 0.8%); assay type: functional
A549 [28] = experiment: Activation of spindle assembly checkpoint in human A549 cells assessed as cells positive for histone H3 phosphorylation at Ser10 residue by measuring mitotic cell population at cytotoxic IC50 after 8 hrs by propidium iodide staining based flow cytometry (reference value: 6.9%); assay type: functional
Sus scrofa [29] = species: Sus scrofa; experiment: Inhibition of porcine tubulin polymerization after 60 mins by spectrometric method
Method in brief: (§2)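 Purified tubulin was incubated at 37 °C with compound at 5, 10 or 20 μM, with DMSO as vehicle. Polymerization was followed as the rise in absorbance at 340 nm over 60 min. Taxol (10 μM) and nocodazole (10 μM) served as controls. Three independent experiments were run.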

A549 [30] = experiment: Induction of DNA damage in human A549 cells assessed as gamma-H2AX foci formation at 2 uM after 2 hrs by DAPI staining based immunofluorescence assay; assay type: functional, cell-based
Method in brief: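 A549 cells were treated for 2 h with DMSO as diluent, then fixed. Cells were immunostained with a mouse monoclonal anti-γ-H2AX antibody, with DAPI as DNA counterstain, and γ-H2AX foci were scored by immunofluorescence.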

A549 [31] = experiment: Induction of DNA damage in human A549 cells assessed as increase in gamma-H2AX level at 2 uM after 2 hrs by immunoblot analysis; assay type: functional, cell-based
Method in brief: (§3)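 A549 cells were treated for 2 h with DMSO as diluent. Total cell lysates were run on 12% SDS-PAGE and transferred to PVDF. Membranes were blocked in PBST with 5% BSA and immunoblotted for γ-H2AX and pS345 CHK1, with HRP secondary detection.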

A549 [32] = experiment: Induction of DNA damage in human A549 cells assessed as increase in CHK1 phosphorylation level at 2 uM after 2 hrs by immunoblot analysis; assay type: functional, cell-based; method in brief: as §3
Sus scrofa [33] = species: Sus scrofa; experiment: Inhibition of porcine tubulin polymerization at 10 uM after 60 mins by spectrometric method; method in brief: as §2
A549 [34] = experiment: Activation of spindle assembly checkpoint in human A549 cells assessed as mitotic index by measuring cells positive for histone H3 phosphorylation at Ser10 residue at 340 nM after 4 hrs by FITC staining based immunofluorescence assay (reference value: 3.3 +/- 0.17); assay type: functional
A549 [35] = experiment: Activation of spindle assembly checkpoint in human A549 cells assessed as mitotic index by measuring cells positive for histone H3 phosphorylation at Ser10 residue at 340 nM after 8 hrs by FITC staining based immunofluorescence assay (reference value: 3.17 +/- 0.15); assay type: functional
A549 [36] = experiment: Activation of spindle assembly checkpoint in human A549 cells assessed as mitotic index by measuring cells positive for histone H3 phosphorylation at Ser10 residue at 340 nM after 2 hrs by FITC staining based immunofluorescence assay (reference value: 2.67 +/- 0.21); assay type: functional
A549 [37] = experiment: Activation of spindle assembly checkpoint in human A549 cells assessed as mitotic index by measuring cells positive for histone H3 phosphorylation at Ser10 residue at 340 nM after 16 hrs by FITC staining based immunofluorescence assay (reference value: 3.23 +/- 0.15); assay type: functional
A549 [38] = experiment: Cell cycle arrest in human A549 cells assessed as accumulation at G2/M phase at 0.1 uM after 24 hrs by propidium iodide staining based flow cytometry (reference value: 20.95 +/- 0.8%); assay type: functional
A549 [39] = experiment: Cell cycle arrest in human A549 cells assessed as accumulation at G0/G1 phase at 0.1 uM after 24 hrs by propidium iodide staining based flow cytometry (reference value: 46.39 +/- 1.75%); assay type: functional
A549 [40] = experiment: Cell cycle arrest in human A549 cells assessed as accumulation at S phase at 0.1 uM after 24 hrs by propidium iodide staining based flow cytometry (reference value: 32.37 +/- 1.23%); assay type: functional

Cc1cc2c(=O)[nH]c(CSC(=S)NCc3ccc(C#N)cc3)nc2s1
Activity (A549 [1]): 18.45% | Activity (A549 [2]): 24.24% | Activity (A549 [3]): 23.59% | Activity_index (A549 [4]): 19.17 | Activity (A549 [5]): inactive | Activity (MDA-MB-231): inactive | Activity (A549 [6]): 17% | pIC50 (HCT-116 [7]): 4.65 | Activity (A549 [8]): inactive | Activity (HT-29): inactive | Activity_index (A549 [9]): 15.6 | Activity (A549 [10]): Dose-dependent effect | Activity (A549 [11]): 19.85% | Activity (A549 [12]): Active | Activity (A549 [13]): 10.2% | Activity (A549 [14]): 61.89% | Activity (A549 [15]): 6.9% | Activity (A549 [16]): 19.5% | pIC50 (A549 [17]): 5.32 | Activity (MCF7): inactive | Activity_index (A549 [18]): 6.63 | Activity (HeLa): inactive | Activity (A549 [19]): Active | Activity (A549 [20]): 43.91% | Activity (A549 [21]): inactive | Activity (HCT-116 [22]): >=50% | Activity (A549 [23]): >=50% | pIC50 (A549 [24]): 5.14 | Activity (A549 [25]): 30.89% | Activity_index (A549 [26]): 9.67 | Activity (A549 [27]): 55.74% | Activity (A549 [28]): 13.7% | inhibition (Sus scrofa [29]): Dose-dependent effect

CC[C@@]1(O)C(=O)OCc2c1cc1n(c2=O)Cc2cc3ccccc3nc2-1
Activity (A549 [30]): Active | Activity (A549 [31]): Active | Activity (A549 [32]): Active

COC(=O)Nc1nc2cc(C(=O)c3cccs3)ccc2[nH]1 [NOCODAZOLE]
inhibition (Sus scrofa [33]): Active | Activity_index (A549 [34]): 14.57 | Activity_index (A549 [35]): 28.57 | Activity_index (A549 [36]): 9.83 | Activity_index (A549 [37]): 57.93

CC(=O)O[C@H]1C(=O)[C@@]2(C)[C@H]([C@H](OC(=O)c3ccccc3)[C@]3(O)C[C@H](OC(=O)[C@H](O)[C@@H](NC(=O)c4ccccc4)c4ccccc4)C(C)=C1C3(C)C)[C@]1(OC(C)=O)CO[C@@H]1C[C@@H]2O [PACLITAXEL]
Activity (A549 [38]): 74.17% | Activity (A549 [39]): 5.86% | pIC50 (A549 [24]): < 4.52 | Activity (A549 [40]): 24.56%

O=c1[nH]cc(F)c(=O)[nH]1 [FLUOROURACIL]
Activity (A549 [2]): 29.61% | Activity (A549 [11]): 59.27% | Activity (A549 [27]): 8.9%
